The term EC50 denotes the concentration giving half of the maximal effect. By IC50 is commonly meant the concentration that gives 50% inhibition.

The source made the active and inactive calls. The rule behind the calls is not given here.

A short description of assay [1]: Anti-inflammatory activity in Sprague-Dawley rat primary mixed glial cells assessed as inhibition of LPS-induced NO production at 50 uM pretreated for 2 hrs followed by LPS addition measured after 48 hrs by Griess assay (reference value: 100%). Type of assay: functional, Primary glial cell. On the set-up: scale not given: the % may be the effect or the level left.

Assay [2] deals with Cortical neurone. Description: Neuroprotective activity against fibril amyloid beta (25 to 35)-induced cell death in Sprague-Dawley rat 5 days old neonatal primary cortical neuron assessed as increase in cell viability at 50 uM pretreated for 2 hrs followed by 10 uM fibril amyloid beta (25 to 35) addition measured after 48 hrs by calcein AM dye-based confocal laser scanning microscopic analysis. It counts as functional. Put shortly: (§1)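 Rat pup cortical neurons in Neurobasal/B27, given 5 μM cytosine arabinoside for 1 day. Used at DIV5 for Aβ25–35 fibrils (aged 1 week at 37 °C; 10 μM, 48 h) or DIV10 for glutamate (30 μM, 24 h), after 2 h with 50 μM compound or 0.1% DMSO. Cells loaded with 1 μM calcein AM and ethidium homodimer-1 for 30 min at room temperature, imaged by confocal microscopy. Live-cell count and integrated density expressed relative to vehicle. Mean ± SEM, n=3.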

Assay [3] deals with Cortical neurone. Description: Neuroprotective activity against fibril amyloid beta (25 to 35)-induced cell death in Sprague-Dawley rat 5 days old neonatal primary cortical neurons assessed as increase in cell viability pretreated for 2 hrs followed by 10 uM fibril amyloid beta (25 to 35) addition measured after 48 hrs by MTT assay. Type of assay: functional, cell-based. The procedure, abridged: (§2)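 Cortical neurons pretreated 2 h with vehicle (0.1% DMSO) or compound at maximum nontoxic concentration. Then exposed at DIV5 to fibrillar Aβ25–35 (10 μM, 48 h) or at DIV10 to glutamate (30 μM, 24 h). MTT 0.5 mg/mL for 1 h, formazan dissolved in DMSO, OD read at 600 nm. Mean ± SD of three independent experiments.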
In general terms: Formazan colour is commonly taken as a measure of viable cells.

The test system of assay [4] is Cortical neurone. Description: Neuroprotective activity against fibril amyloid beta (25 to 35)-induced cell death in Sprague-Dawley rat 5 days old neonatal primary cortical neuron assessed as inhibition of fibril amyloid beta (25 to 35)-induced decrease in tau protein level at 50 uM pretreated for 2 hrs followed by 10 uM fibril amyloid beta (25 to 35) addition measured after 48 hrs by fluorescein isothiocyanate dye-based immunocytochemistry analysis. Type of assay: functional. Put shortly:
(§3)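 Cortical neurons at DIV5 (fibrillar Aβ25–35 10 μM, 48 h) or DIV10 (glutamate 30 μM, 24 h), after 2 h with 50 μM compound. Fixed in 4% paraformaldehyde, permeabilized with Triton X-100, blocked with donkey serum. Stained with anti-MAP2 and anti-tau (1:100, overnight at 4 °C), then FITC and RRX secondaries. Integrated density relative to vehicle. Mean ± SEM, n=3.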

The subject of assay [5] is Cortical neurone. Description: Neuroprotective activity against glutamate-induced cell death in Sprague-Dawley rat 10 days old neonatal primary cortical neurons assessed as cell death at maximum non toxic concentration pretreated for 2 hrs followed by 30 uM glutamate addition measured after 24 hrs by MTT assay (reference value: 41.22 +/- 3.40%). Type of assay: functional.

Assay [6] has as its system Cortical neurone. Description: Neuroprotective activity against glutamate-induced cell death in Sprague-Dawley rat 10 days old neonatal primary cortical neurons assessed as increase in cell viability pretreated for 2 hrs followed by 30 uM glutamate addition measured after 24 hrs by MTT assay. Type of assay: functional, cell-based. Put shortly: as §2
Assay [7] is described as follows: Antioxidant activity assessed as ABTS radical cation scavenging activity by measuring trolox equivalents by spectrophotometric analysis. It counts as functional.
The test system of assay [8] is Cortical neurone. Description: Neuroprotective activity against fibril amyloid beta (25 to 35)-induced cell death in Sprague-Dawley rat 5 days old neonatal primary cortical neuron assessed as inhibition of fibril amyloid beta (25 to 35)-induced decrease in MAP2 level at 50 uM pretreated for 2 hrs followed by 10 uM fibril amyloid beta (25 to 35) addition measured after 48 hrs by fluorescein isothiocyanate dye-based immunocytochemistry analysis. Type of assay: functional. The procedure, abridged: as §3

The next assay addresses Cytochrome P450 3A4 (Homo sapiens, UniProt P08684). The assay can be described thus: Inhibition of CYP3A4 in human liver microsomes. It counts as ADME. On the technique in general: Microsomes from liver hold many membrane-bound enzymes, among them those of drug oxidation.
In assay [9] the test system is Cortical neurone. Description: Neuroprotective activity against fibril amyloid beta (25 to 35)-induced cell death in Sprague-Dawley rat 5 day old neonatal primary cortical neurons assessed as cell death at maximum non toxic concentration pretreated for 2 hrs followed by 10 uM fibril amyloid beta (25 to 35) addition measured after 48 hrs by MTT assay (reference value: 39.20 +/- 0.88%). Type of assay: functional. Put shortly:
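Rat cortical neurons from pups, papain-dissociated, cytosine arabinoside (5 μM, 1 day) to remove non-neuronal cells, used at DIV5. Vehicle 0.1% DMSO or compound pretreatment before fAβ25–35 (aged 1 week at 37 °C). Viability by MTT reduction: 0.5 mg/mL for 1 h, formazan dissolved in DMSO, OD600. Mean ± SD of three independent experiments.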

Assay [10] can be described thus: Anti-inflammatory activity in Sprague-Dawley rat primary mixed glial cells assessed as inhibition of LPS-induced NO production pretreated for 2 hrs followed by LPS addition measured after 48 hrs by Griess assay. Type of assay: functional, cell-based. The conditions noted are these: Glial cell. Put shortly:
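Mixed cortical glia kept 3 days in DMEM/F12 with 10% FBS, medium changed, 4 more days, then 9 days in Neurobasal/B27 (16 days total). Cultures activated 2 days after medium refresh with 100 ng/mL LPS for 48 h, with compound at maximum nontoxic concentration. Medium nitrite read by Griess reagent at 540 nm against NaNO2 standard. Mean ± SD, three independent experiments.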
(Griess reagent forms a coloured azo dye with nitrite.)

Assay [11] has as its system Cortical neurone. The assay can be described thus: Neuroprotective activity against glutamate-induced cell death in Sprague-Dawley rat 10 days old neonatal primary cortical neuron assessed as inhibition of glutamate-induced decrease in MAP2 level at 50 uM pretreated for 2 hrs followed by 30 uM glutamate addition measured after 24 hrs by fluorescein isothiocyanate dye-based immunocytochemistry analysis. Type of assay: functional. The procedure, abridged: as §3

Assay [12] concerns Mus musculus. Description: Antialzheimer activity in APPswe/PSEN1dE9 double transgenic C57BL/6J mouse model of Alzheimer's disease assessed as decrease in number of unshredded nestlets at 30 mg/kg/day administered via oral gavage over 60 days by nesting test.
The test system of assay [13] is Cortical neurone. Description: Neuroprotective activity against glutamate-induced cell death in Sprague-Dawley rat 10 days old neonatal primary cortical neuron assessed as inhibition of glutamate-induced decrease in tau level at 50 uM pretreated for 2 hrs followed by 30 uM glutamate addition measured after 24 hrs by fluorescein isothiocyanate dye-based immunocytochemistry analysis. It counts as functional. Put shortly:
as §3

For assay [14], the system named is Cortical neurone. The assay can be described thus: Neuroprotective activity against glutamate-induced cell death in Sprague-Dawley rat 10 days old neonatal primary cortical neuron assessed as increase in cell viability at 50 uM pretreated for 2 hrs followed by 30 uM glutamate addition measured after 24 hrs by calcein AM dye-based confocal laser scanning microscopic analysis. It counts as functional. The procedure, abridged:
as §1

Assay [15] concerns Mus musculus. The assay can be described thus: Antialzheimer activity in APPswe/PSEN1dE9 double transgenic C57BL/6J mouse model of Alzheimer's disease assessed as increase in nesting score at 30 mg/kg/day administered via oral gavage over 60 days by nesting test. Type of assay: functional, organism-based. The procedure, abridged: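 Female APP/PS1 C57BL/6J mice, 5 months old, given compound by oral gavage at 30 mg/kg/day for 60 days. Wild-type siblings received vehicle. Two nestlets (about 5 g) placed in the cage 1 h before the dark cycle. Nest score and unshredded nestlet weight recorded. Mean ± SD per group.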

Chain of Cytochrome P450 3A4 (P08684 whole entry): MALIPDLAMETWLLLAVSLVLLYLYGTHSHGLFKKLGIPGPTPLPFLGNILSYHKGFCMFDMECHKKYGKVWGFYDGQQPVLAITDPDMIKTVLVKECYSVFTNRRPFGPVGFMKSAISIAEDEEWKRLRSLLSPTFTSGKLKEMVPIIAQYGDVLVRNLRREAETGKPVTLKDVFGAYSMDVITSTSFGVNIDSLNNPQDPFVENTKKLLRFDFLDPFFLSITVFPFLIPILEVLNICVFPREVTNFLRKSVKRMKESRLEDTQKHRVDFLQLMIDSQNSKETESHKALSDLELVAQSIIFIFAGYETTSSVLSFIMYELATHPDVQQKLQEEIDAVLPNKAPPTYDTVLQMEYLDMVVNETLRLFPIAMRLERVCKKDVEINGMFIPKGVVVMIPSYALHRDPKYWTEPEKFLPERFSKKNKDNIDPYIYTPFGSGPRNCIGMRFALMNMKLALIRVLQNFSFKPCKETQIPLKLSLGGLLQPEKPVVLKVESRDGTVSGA

For the molecule `Oc1ccc(-c2cc3cc(Br)cc(O)c3o2)cc1O`, the Activity worked out at 86.85% in assay [1], 31.45% with Cortical neurone [5], 0.06 mMequiv in [7] and 16.95% in the assay with Cortical neurone [9]. The result in the assay with Cortical neurone [2] was Active. Also, the EC50 with Cortical neurone [3] was 36.5 µM; in the assay on Cortical neurone [6] it was over 50 µM; in [10], over 100 µM. In addition, the inhibition result with Cortical neurone [4] is “inactive”. In the assay with Cortical neurone [8], the inhibition entry is “Active”. Moreover, the IC50 against Cytochrome P450 3A4 is 23.5 µM.

Take `CCOC(=O)/C=C/c1cc(O)c2oc(-c3cc(O)c(O)c(O)c3)cc2c1`: the inhibition result in the assay on Cortical neurone [11] and in the assay with Cortical neurone [13] was “Active” throughout. For the same molecule, the Activity in [1] came to 40.35%; in the assay with Cortical neurone [5] it was 24.48%; in assay [7], 0.94 mMequiv; with Cortical neurone [9], 21.18%. Moreover, the outcome in the assay with Cortical neurone [2], with Mus musculus [12], with Cortical neurone [14] and in the assay on Mus musculus [15] was Active. The EC50 with Cortical neurone [3] is 53 µM; in the assay with Cortical neurone [6], 33 µM; in assay [10] it was 56.6 µM. The inhibition entry with Cortical neurone [4] is “inactive”. The molecule also displayed an IC50 against Cytochrome P450 3A4 of 21.7 µM.

For the molecule `CCOC(=O)/C=C/c1ccc(/C=C/c2cc(O)c(O)c(O)c2)cc1`, the inhibition result in the assay with Cortical neurone [11] and with Cortical neurone [13] was “Active” in each case. Further, the Activity in assay [1] was 72.93%; with Cortical neurone [5], 28.05%; in [7] it was 0.14 mMequiv; with Cortical neurone [9], 19.23%. In addition, the outcome in the assay on Cortical neurone [2] and in the assay on Cortical neurone [14] was Active. The outcome in the assay on Mus musculus [12] and in the assay with Mus musculus [15] was inactive. Further, the EC50 with Cortical neurone [3] is 40.9 µM; with Cortical neurone [6] it was over 50 µM; in assay [10] it was 99.2 µM. Also, in the assay on Cortical neurone [4], the inhibition entry is “inactive”. The midpoint of inhibition at Cytochrome P450 3A4, the IC50, lay at 36.2 µM.

For `CCOC(=O)/C=C/c1cc(O)c(O)cc1-c1cc2ccccc2o1`, the inhibition entry with Cortical neurone [11] and with Cortical neurone [13] was “Active” each time. The Activity in [1] is 49.61%; in the assay on Cortical neurone [5] it was 21%; in assay [7], 0.01 mMequiv; in the assay on Cortical neurone [9] it was 25.45%. Further, the outcome in the assay on Cortical neurone [2], in the assay with Mus musculus [12], with Cortical neurone [14] and in the assay on Mus musculus [15] was Active. For the same molecule, the EC50 with Cortical neurone [3] is over 50 µM; in the assay on Cortical neurone [6], 46.1 µM; in assay [10], over 100 µM. In addition, the inhibition result in the assay on Cortical neurone [4] is “inactive”. Further, the IC50 on Cytochrome P450 3A4 worked out at 11.2 µM.

As for `Oc1ccc(-c2cc3c(Br)ccc(O)c3o2)cc1O`, the Activity was 61.64% in assay [1], 40.83% with Cortical neurone [5], 0.12 mMequiv in assay [7] and 4.11% in the assay with Cortical neurone [9]. Also, the outcome with Cortical neurone [2] was Active. The EC50 in the assay on Cortical neurone [3] is 26.7 µM; in the assay on Cortical neurone [6], over 0.5 µM; in [10], over 100 µM. Further, the inhibition result with Cortical neurone [4] was “inactive”. Besides, the inhibition result in the assay on Cortical neurone [8] was “Active”.

Source of the values: ChEMBL document CHEMBL4043092, “Neuroprotective and Antineuroinflammatory Effects of Hydroxyl-Functionalized Stilbenes and 2-Arylbenzo[b]furans” (J Med Chem, 2017).
